The list is not random: actives were taken first. Their share in the collection is about 4.1%.
KCNK3 block: human KCNK3 channel inhibition, primary screen; O14649; CHO-KCNK3 thallium flux, FluxOR fluorescence; active compounds read low; B-score at 10 µM; actives 0.84% (n = 340,000);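 active = B-score under library mean minus 4 SD, starting fluorescence ratio at most library mean plus 5 SD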;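 also: more negative B-score means stronger inhibition of thallium flux through KCNK3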
hERG rescue: shields human hERG channel from block by proarrhythmic agents | CHO-hERG, FluxOR thallium flux, dofetilide IC70 present | actives 0.51% (n = 310,000) | activation (rescue from dofetilide block), less the hit threshold, % at 10 µM;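 active = activation above the mean of controls blocked by dofetilide plus 5 SD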;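 also: thallium influx through hERG after potassium depolarization seen as dye fluorescence rise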
KCNQ1 act: potentiates or activates the human KCNQ1 potassium channel | CHO-K1 KCNQ1, thallium flux FluxOR fluorescence; active compounds read high | actives 0.35% (n = 310,000) | P51787 | B-score at 10 µM;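 active = fluorescence ratio B-score, a plate-corrected score, at least three library SD, with initial intensity B-score within 5 SD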
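Assay system: stable KCNQ1 CHO-K1 line; medium: assay buffer, equal DMSO in all wells; timing: 90 min dye loading and 20 min compound exposure, both at room temperature; technique: kinetic FluxOR thallium fluorescence, 10-s 1-Hz baseline, 110-s post-stimulus read; read-out basis: B score of baseline-normalized fluorescence ratio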
KCNK9 inh: inhibitors of human KCNK9 two-pore domain potassium channel; HEK293 KCNK9, FluxOR thallium flux fluorescence; active compounds read low; actives 1.2% (n = 310,000); B-score at 10 µM;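 active = ratio B-score over 3 SD below the library mean, with starting fluorescence within 5 SD of its mean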;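 also: negative B-score means less thallium flux so channel inhibition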
Target sequence (Q9NPC2 whole entry, looked up, the tested form may be a part): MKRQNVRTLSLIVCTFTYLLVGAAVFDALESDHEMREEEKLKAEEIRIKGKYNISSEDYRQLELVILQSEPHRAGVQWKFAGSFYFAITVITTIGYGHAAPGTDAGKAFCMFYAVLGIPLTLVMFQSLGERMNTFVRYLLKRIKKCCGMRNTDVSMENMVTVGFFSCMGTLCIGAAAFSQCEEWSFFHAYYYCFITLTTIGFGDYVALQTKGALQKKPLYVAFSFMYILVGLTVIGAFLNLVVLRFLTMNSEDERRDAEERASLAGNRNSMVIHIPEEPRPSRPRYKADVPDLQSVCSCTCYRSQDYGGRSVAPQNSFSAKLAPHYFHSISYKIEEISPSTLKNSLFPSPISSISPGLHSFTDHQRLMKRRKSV
KCNQ1 block: blocks the human KCNQ1 potassium channel. B-score at 10 µM. actives 1.3% (n = 310,000). AID 2642. CHO-K1 KCNQ1, FluxOR thallium flux fluorescence; active compounds read high. P51787;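 active = compounds whose thallium flux B-score, printed positive for inhibition, exceeds three library SD while starting fluorescence stays within three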;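 also: channel opened by potassium depolarization with thallium stimulus after 20 min compound exposure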
Cl transport mod: modulates chloride dependent transport by human KCC2 | AID 1456 | KCC2 cells, thallium flux FluoZin-2 fluorescence | Q9H2X9 | B-score of Tl+ flux slope (higher = more flux/activation; lower = inhibition) at 10 µM | actives 2.2% (n = 190,000);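 active = thallium flux slope and its plate-corrected score both differing from the plate sample mean at a set confidence after two filtering rounds, in either direction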;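 also: slope of fluorescence scaled to starting intensity during 10 to 20 s after thallium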
KCNK9 block conf: confirmation of human KCNK9 potassium channel inhibitors | shares compounds with KCNK9 inh | HEK293 KCNK9 cells, FluxOR thallium flux fluorescence | inhibition, % at 10 µM | actives 43% (n = 4,900) | AID 492992;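 active = thallium signal inhibited by more than 5 SD of the compound-free buffer control wells, on both duplicate plates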
Kir2-1 spec: selectivity of KCNK9 modulators against mouse Kir2.1. shares compounds with KCNK9 inh. Kir2.1 cells, FluxOR thallium flux fluorescence. inhibition, % at 10 µM. actives 4% (n = 4,900);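 active = thallium signal drop more than 5 SD beyond the mean of the no-compound control wells, seen in both duplicate plates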;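 also: signal is fluorescence rise after thallium addition divided by baseline fluorescence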
HEK293 Tl ctr: second check of KCNK9 modulator effects in non-induced HEK293 cells; inhibition, % at 10 µM; FluxOR thallium flux; shares compounds with KCNK9 inh; AID 492997; actives 40% (n = 4,900);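 active = thallium signal drop beyond 5 SD of the untreated control mean, on both duplicate plates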
Numbers stand for hits; - = inactive; . = not tested or not shown.

SMILES	KCNK3 block	hERG rescue	KCNQ1 act	KCNK9 inh	KCNQ1 block	Cl transport mod	KCNK9 block conf	Kir2-1 spec	HEK293 Tl ctr
Cc1c(C)c(C)c(C(=O)c2ccc(NC(=O)c3ccccc3C(=O)O)cc2)c(C)c1C	-	-	-	-	-	.	-	-	-
Cc1cc(C)c(C)c(OCCCCn2cnc3ccccc3c2=O)c1	-	-	-	-	-	-	.	.	.
Cc1ccc(C)c(NS(=O)(=O)c2ccccc2C)c1	-	-	-	-	-	.	.	.	.
COc1ccccc1-c1nnc2sc(COc3ccc(Cl)cc3Cl)nn12	-	-	-	-	-	-	.	.	.
CC1CCN(S(=O)(=O)c2cc(C(=O)NC3(C)CCS(=O)(=O)C3)ccc2Br)CC1 (stereo not drawn)	-	.	.	.	.	.	.	.	.
COc1ccc(C2CC(c3cccs3)=NN2C(=O)CSc2nc3ccccc3s2)cc1 (stereo not drawn)	-	-	-	-	-	-	.	.	.
C[C@]12c3[nH]c4cc(-c5ccco5)ccc4c3CCN1C(=O)[C@@H](CC(=O)NCc1cccc(C(F)(F)F)c1)C[C@@H]2C(=O)N1CCCCC1	-	.	.	.	.	.	.	.	.
O=C(NNC(=O)C1C2C=CC(C2)C1C(=O)O)c1cc(Cl)ccc1O (stereo not drawn)	-	-	-	-	-	.	.	.	.
O=S(=O)(c1cccs1)N1CCN(Cc2nc3ccccc3s2)CC1	-	-	-	-	-	-	.	.	.
CCCN(C(=O)c1ccccc1Cc1ccccc1)C1CCS(=O)(=O)C1 (stereo not drawn)	-	-	-	-	-	.	.	.	.
CCOC(=O)c1cc2c(nc1NC(=S)Nc1ccccc1)CC(C)(C)OC2	-	-	-	-	-	-	.	.	.
CCCCOc1ccc(/C=N/NC(=O)c2csc(C)c2C)cc1	-	-	-	-	-	-	-	-	-
Cc1ccc(NC(=O)COC(=O)c2ccc(NC(=O)CC#N)cc2)cc1S(=O)(=O)N1CCOCC1	-	.	.	.	.	.	.	.	.
Cc1ccc(N(Cc2cc3cccc(C)c3[nH]c2=O)S(=O)(=O)c2ccccc2)c(C)c1	-	-	-	-	-	.	-	-	-
Cc1ccc(S(=O)(=O)N2CCCCC2)cc1C(=O)OC(C)C(=O)NC1CCCCC1C (stereo not drawn)	-	.	.	.	.	.	.	.	.
Clc1ccc(COn2c(-c3ccc(Cl)cc3)nc3ccccc32)cc1	-11	-	-	-16	-	-	80%	-	36%
CC1(C)Oc2ccc3ccc(=O)oc3c2[C@@H](O)[C@@H]1O	-	.	.	.	.	.	.	.	.
CC1CCCN(C(=O)CCNS(=O)(=O)c2ccc3c(c2)oc(=O)n3C)C1 (stereo not drawn)	-	-	-	-	-	.	.	.	.
Cc1cc(NCCOCCO)n2c(nc3ccccc32)c1C#N	-	-	-	-13.9	-	.	35.5%	-	-
CCCCCCCc1c(C#N)c(N)[nH]c(=S)c1C#N	-	-	-	-	7	-	-	-	-
CC(=O)Nc1c2c(nn1-c1ccc(Cl)cc1)CSC2	-	-	-	-	-	.	.	.	.
O=C(Cn1cnc2c(OCc3ccccc3)ncnc21)NCC1CCCO1 (stereo not drawn)	-	.	.	.	.	.	.	.	.
CC(=O)N(CCC(Cc1ccccc1)c1ccc2c(c1)OCO2)Cc1ccccc1F (stereo not drawn)	-	-	-	-16	6	.	28%	-	-
CCN(CC)c1ccc(-c2nn3c(-c4ccccc4OC)nnc3s2)cc1	-	-	-	-14	-	-	43%	-	-
Cc1ccc(/C=C2\SC(=S)N(C(Cc3ccccc3)C(=O)O)C2=O)cc1 (stereo not drawn)	-	-	-	-	-	-3.45	-	-	-
SMILES	KCNK3 block	hERG rescue	KCNQ1 act	KCNK9 inh	KCNQ1 block	Cl transport mod	KCNK9 block conf	Kir2-1 spec	HEK293 Tl ctr
CCOC(=O)c1ccccc1NC(=O)c1cn(-c2ccc(OC)cc2)c(=O)c2ccccc12	-	-	-	-9.27	-	-	26.5%	-	-
c1ccc(Cc2nn3c(Cn4nnc5ccccc54)nnc3s2)cc1	-	-	-	-	-	-	.	.	.
CC(=O)c1cccc(NC(=S)NC(=O)c2ccccc2C)c1	-	-	-	-	-	-	.	.	.
O=C(CSCc1ccc(Br)cc1)NCCc1ccccc1	-	-	-	-	-	.	-	-	-
O=C(CN1CCN(c2cccc(C(F)(F)F)c2)CC1)Nc1cccc(C(F)(F)F)c1	-	-	-	-	9	.	-	-	-
COc1ccc(C2CC(c3ccc(Br)cc3)=NN2C(=O)CN2CCCC2)cc1 (stereo not drawn)	-	-	-	-	-	-	.	.	.
Nc1ncnc(N2CCOCC2)n1	-	.	.	.	.	.	.	.	.
COc1ccc(N2CCN(Cc3csc(C)c3-c3ccc(C)cc3)CC2)cc1	-	-	-	-	-	.	-	-	-
CCC(C)NC(=O)C1(N2C(=O)c3ccccc3C2=O)CCCC1 (stereo not drawn)	-	.	.	.	.	.	.	.	.
CCOc1ccc(N2CC(C(=O)Nc3ccccc3C(=O)NC3CC3)CC2=O)cc1 (stereo not drawn)	-	-	-	-	-	.	.	.	.
Clc1ccc(-c2csc3ncnc(N4CCc5ccccc5C4)c23)cc1	-	-	-	-10	-	-	45%	-	40%
CC1=C(C(=O)Nc2cccc(C(=O)NC3CCCCC3C)c2)SCCO1 (stereo not drawn)	-	-	-	-	-	.	.	.	.
CC(C)Cn1c(SC(C)C(=O)Nc2ccc3c(c2)OCCO3)nc2ccccc2c1=O (stereo not drawn)	-	-	-	-8.46	-	.	-	-	-
Cc1ccc(NC(=O)C2CCN(S(=O)(=O)c3ccc(N4CCCC4=O)cc3)CC2)cc1Cl	-	-	-	-	-	.	.	.	.
Cc1cc(NC(=O)CSc2nnc(-c3ccc([N+](=O)[O-])cc3)o2)no1	-	-	-	-	-	.	.	.	.
CCOCCOC(=O)Cn1cnc2scc(-c3ccc(C)cc3)c2c1=O	-	-	-	-	-	.	-	-	-
O=S1(=O)N(Cc2ccccc2F)CCCN1Cc1c(F)cccc1Cl	-	-	-	-14	-	.	68%	-	34%
Nc1nc(SCC(=O)Nc2ccc([N+](=O)[O-])cc2Br)n[nH]1	-	-	-	-	-	-	.	.	.
CC(C)(C)c1ccc(OCCOc2ccc(C(C)(C)C)cc2NC=O)c(NC=O)c1	-	-	-	-8.18	-	-	33.5%	-	-
Cc1nc(N2CCN(C)CC2)c2c(C)c(C(=O)Nc3ccc(F)cc3)sc2n1	-	-	-	-	-	.	.	.	.
COc1ccc(NC(=O)c2ccc(OC)c(S(=O)(=O)N3CCCCC3C)c2)cn1 (stereo not drawn)	-	.	.	.	.	.	.	.	.
Cc1nc2ccccc2nc1N1CCCCC1	-	.	.	.	.	.	.	.	.
CCC(NC(=O)c1cc(COc2ccc(F)cc2Cl)on1)c1ccncc1 (stereo not drawn)	-	-	-	-	-	.	.	.	.
